Legend:
zebrafish = conditions: in vivo; cited from earlier work
α-chymotrypsin = α-chymotrypsin (Bos taurus, UniProt P00766); experiment: Chymotrypsin inhibition assay; format: biochemical
Procedure, shortened: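 α-Chymotrypsin, added as a 10 U/mL solution in kit assay buffer, was preincubated with test compound from a DMSO dilution series (10 μM to 1 nM) for 15 min at room temperature. A reference micropeptin served as positive control. A working reagent of 1% substrate in assay buffer was added, and fluorescence (ex/em 485/530 nm) was read every 30 s for 30 min. IC50 was calculated from the data.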

[1] = biological target: T1, human neutrophil elastase (Homo sapiens, UniProt P08246); experiment: Neutrophil elastase inhibition assay; format: biochemical; conditions: dilution series 10 μM to 1 nM; general statement covering both protease assays
T1 sequence (P08246 30-267): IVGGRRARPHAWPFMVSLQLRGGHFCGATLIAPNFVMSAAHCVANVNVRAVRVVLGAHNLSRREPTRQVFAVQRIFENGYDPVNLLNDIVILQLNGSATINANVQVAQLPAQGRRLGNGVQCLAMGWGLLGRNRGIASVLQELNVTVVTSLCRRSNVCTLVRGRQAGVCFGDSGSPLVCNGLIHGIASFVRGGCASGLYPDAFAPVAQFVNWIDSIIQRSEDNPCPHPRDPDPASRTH

chymotrypsin = conditions: read-out: IC50, chymotrypsin inhibition; literature value; cited from earlier work

In the case of `CCCCCC(=O)N[C@@H](CC(=O)O)C(=O)N[C@H]1C(=O)N[C@@H](CCCN=C(N)N)C(=O)NC2CCC(O)N(C2=O)[C@@H]([C@H](C)CC)C(=O)N(C)[C@@H](Cc2ccc(O)cc2)C(=O)N[C@@H]([C@@H](C)CC)C(=O)O[C@@H]1C` (some centres unmarked) [micropeptin K139], the “share of the overall mortality attributed to the compound” value (zebrafish) is listed as 52%.
In the case of Micropeptin 982 (L-Ser) [Compound 2], the “chymotrypsin inhibitory activity (in words)” value (α-chymotrypsin; dilution series 10 μM to 1 nM) is reported as “no inhibition was observed” and the “inhibitory activity (in words), neutrophil elastase” value [1] is reported as “lacked any inhibitory activity”.
With Micropeptin 996 (D-Gln) [Compound 4] the “chymotrypsin inhibition (in words)” value (α-chymotrypsin; up to a concentration of 10 μM) was “not active”.
In the case of Microviridin 1777, the IC50 (chymotrypsin) is given as 100 nM.
